# ChEMBL document CHEMBL1795232, “Benzoxazinones as potent positive allosteric AMPA receptor modulators: part I” (Bioorg Med Chem Lett, 2011)
# Columns and labels:
# [1] = Displacement of [3H]AMPAKINE from AMPA receptor in rat forebrain
# [2] = species on record: Rattus norvegicus; assay: Positive allosteric modulation at AMPA receptor in Sprague-Dawley rat embryonic hippocampal neuron assessed as concentration required to double the steady-state current induced by glutamate by patch-clamp assay; format: tissue-based; conditions: Hippocampus
# Summary of the method: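 Hippocampal neurons from E18 Sprague-Dawley rats, cultured 4-7 days, whole-cell voltage-clamped at -80 mV at room temperature. Cells were pretreated 20 s with saline or modulator by superfusion, then given 500 µM glutamate with or without modulator for 1 s. Mean plateau current at 600-900 ms was taken. EC2x is the concentration doubling the steady-state glutamate current.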
# [3] = species on record: Rattus norvegicus; assay: Positive allosteric modulation at AMPA receptor in Sprague-Dawley rat adult hippocampal slice assessed as increase in field excitatory postsynaptic potential amplitude at 3 uM; format: tissue-based; conditions: Hippocampus
# Summary of the method: (§1)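 Transverse hippocampal slices from adult male Sprague-Dawley rats (4-6 weeks) held on nylon net in a rapid-flow linear interface chamber. Schaffer-commissural fibers stimulated with paired pulses (200 ms interval) at 0.05 Hz. After a 20-30 min stable baseline, compound infused 30 min, then washed out with control ACSF. DMSO stocks diluted into ACSF. Read-out was percentage increase in fEPSP amplitude.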
# [4] = species on record: Rattus norvegicus; assay: Positive allosteric modulation at AMPA receptor in Sprague-Dawley rat adult hippocampal slice assessed as increase in field excitatory postsynaptic potential amplitude at 1 uM; format: tissue-based; conditions: Hippocampus; summary of the method: as §1
# [5] = species on record: Rattus norvegicus; assay: Positive allosteric modulation at AMPA receptor in Sprague-Dawley rat adult hippocampal slice assessed as increase in field excitatory postsynaptic potential amplitude at 30 uM; format: tissue-based; conditions: Hippocampus; summary of the method: as §1
# [6] = species on record: Rattus norvegicus; assay: Positive allosteric modulation at AMPA receptor in Sprague-Dawley rat adult hippocampal slice assessed as increase in field excitatory postsynaptic potential amplitude at 10 uM; format: tissue-based; conditions: Hippocampus; summary of the method: as §1
Structure (SMILES),Ki [1],Activity [2],also measured
O=C1c2cc3c(cc2OCN1C1CCCC1)C(=O)N1CCCC1O3 (stereo unspecified),163 µM,7 µM,
C#CCN1COc2cc3c(cc2C1=O)OC1CCCN1C3=O (stereo unspecified),7 µM,0.25 µM,Activity [3]: 6%
C=CCN1COc2cc3c(cc2C1=O)OC1CCCN1C3=O (stereo unspecified),18 µM,0.5 µM,
O=C1c2cc3c(cc2OC2CCCN12)OCCO3 (stereo unspecified),,2.3 µM,
CCCN1COc2cc3c(cc2C1=O)OC1CCCN1C3=O (stereo unspecified),70 µM,2.5 µM,Activity [4]: 0%
O=C1NCOc2cc3c(cc21)OC1CCCN1C3=O (stereo unspecified),225 µM,5 µM,Activity [5]: 5%
O=C1c2cc3c(cc2OC2CCCN12)OCOC3 (stereo unspecified),,22 µM,
O=C1c2cc3c(cc2OC2CCCN12)OC1CCCN1C3=O (stereo unspecified),,2.6 µM,
O=C1c2cc3c(cc2OC2CCCN12)CCCO3 (stereo unspecified),,1.1 µM,
CC(CNS(=O)(=O)C(C)C)c1ccc(-c2ccsc2)cc1 (stereo unspecified),,0.07 µM,
O=C1c2cc3c(cc2OCN1CC(F)(F)F)C(=O)N1CCCC1O3 (stereo unspecified),330 µM,8.8 µM,Activity [4]: 0%
CN1COc2cc3c(cc2C1=O)OC1CCCN1C3=O (stereo unspecified),18 µM,0.1 µM,Activity [6]: 19%
NS(=O)(=O)c1cc2c(cc1Cl)NC(C1CC3C=CC1C3)NS2(=O)=O (stereo unspecified),,1.6 µM,
CC(C)CN1COc2cc3c(cc2C1=O)OC1CCCN1C3=O (stereo unspecified),,41 µM,
O=C1c2cc3c(cc2OCN1C1CC1)C(=O)N1CCCC1O3 (stereo unspecified),26 µM,0.8 µM,Activity [6]: 10%
O=C1c2cc3c(cc2OCN1CCF)C(=O)N1CCCC1O3 (stereo unspecified),33 µM,0.5 µM,Activity [6]: 9%
O=C1c2cc3c(cc2OC2CCCN12)C(=O)N1CCCC1O3 (stereo unspecified),,0.06 µM,
O=C1c2cc3c(cc2OC2CCCN12)COCO3 (stereo unspecified),,1.1 µM,
CCN1COc2cc3c(cc2C1=O)OC1CCCN1C3=O (stereo unspecified),20 µM,0.2 µM,Activity [6]: 17%
COc1ccc(C(=O)N2CCCC2=O)cc1,,> 1000 µM,
CC(C)N1COc2cc3c(cc2C1=O)OC1CCCN1C3=O (stereo unspecified),100 µM,0.9 µM,Activity [6]: 3%
